For data set [1], the target named is CARD8-DPP9 ternary complex in HEK 293T^CASP1+GSDMD cells (Homo sapiens, UniProt Q86TI2). The data set is described as follows: dTAG-based CARD8-DPP9 ternary complex disruption assay. It is filed as cell-based. The settings on record: dTAG-13 500 nM; VbP 10 μM, CQ31 20 μM, CQ80 20 μM, VP-OMe 1 mM; 6 h; LDH release. On the technique in general: LDH in the medium is a marker of cell lysis.

The subject of data set [2] is MV4;11 cells. The data set is described as follows: PI uptake in MV4. It is filed as cell-based, human. To be noted: 6.25 μM; WT, CASP1^−/−, CARD8^−/− cells. An outline of the steps:
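MV4;11 cells (WT, CASP1−/− or CARD8−/−) were plated at 2 × 10^4 cells/well in 384-well format in RPMI and treated with test compound (6.25 μM) for 6 h before PI uptake monitoring. PI was added at 10 μM final. Fluorescence (Ex/Em 535/617 nm) was read every 5 min at 37 °C, baseline-corrected to DMSO vehicle and normalised to maximum response.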

The test system of data set [3] is THP-1 cells. The data set can be described thus: LDH release and GSDMD cleavage in knockout THP-1 cells. It is filed as cell-based, human. To be noted: 20 μM, 24 h; for Pyroptosis in DPP8/9^−/− THP-1 cells: LDH release and GSDMD cleavage.
For data set [4], the system named is DOX-inducible CARD8 E274R mutant THP-1 cells. The data set can be described thus: CARD8 E274R mutant NT degradation assay in CARD8^−/− THP-1 cells. To be noted: DOX 100 ng/mL 16 h; VbP 10 μM, CQ31/CQ80 20 μM, VP-OMe 1 mM, MeBs 10 μM; 6 h. It is filed as cell-based, human. An outline of the steps: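 Parental CARD8-knockout THP-1 cells carry a stably integrated doxycycline-inducible CARD8 E274R construct. Cells are grown in RPMI 1640 with L-glutamine and 10% FBS at 37 °C in 5% CO2. They are induced with or without DOX (100 ng/mL, 16 h), then exposed to test compounds for 6 h.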

Data set [5] can be described thus: Stability in cell culture supernatants. The data set is classed as in vitro ADME. An outline of the steps:
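Test compounds are incubated in conditioned medium collected from MV4;11 cultures for 24 h at 37 °C. Intact compound and the free acid product are then quantified by LC/MS, with species identified by retention time. Values are means ± SEM of three biological replicates.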

In data set [6] the target is recombinant XPNPEP1 (Homo sapiens, UniProt Q9NQW7). The data set can be described thus: Inhibition of recombinant XPNPEP1, H-Lys. It is filed as biochemical. To be noted: recombinant XPNPEP1.
Data set [7] deals with human resting T cells. The data set can be described thus: GSDMD cleavage in human resting T cells. The data set is classed as cell-based. To be noted: 20 μM, 24 h. Summed up: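 Primary human T cells (>90% purity by flow cytometry) are thawed in RPMI-1640 with 10% FBS and cultured with 30 U/mL IL-2. Cells receive test compound for 24 h, then are washed twice in PBS and lysed by sonication. Protein is normalized before SDS-PAGE, and blots are probed with an anti-GSDMD rabbit polyclonal and imaged by infrared fluorescence.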

Data set [8] deals with OCI-AML2 cells. The data set can be described thus: CTG cell viability in WT and CARD8^−/− OCI-AML2 cells. It is filed as cell-based, human. The settings on record: 24 h. Summed up: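 Test compound was added by pintool at various concentrations to OCI-AML2 cells (WT or CARD8−/−) plated at 2000 cells/well in 384-well format, in RPMI 1640 with L-glutamine and 10% FBS. Cells were incubated for 24 h at 37 °C in 5% CO2. CellTiter-Glo was then added, plates were shaken for 2 min and held at 25 °C for 10 min, and luminescence was read.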

Data set [9] deals with MV4;11, OCI-AML2, and THP-1 cells. The data set is described as follows: LDH release and GSDMD cleavage immunoblot in WT and CARD8^−/− cells. It is filed as cell-based, human. To be noted: 20 μM, 24 h, but not CARD8^−/−.
Data set [10] concerns the target T1, recombinant human PEPD (Homo sapiens, UniProt P12955).
T1 sequence (P12955 1-493): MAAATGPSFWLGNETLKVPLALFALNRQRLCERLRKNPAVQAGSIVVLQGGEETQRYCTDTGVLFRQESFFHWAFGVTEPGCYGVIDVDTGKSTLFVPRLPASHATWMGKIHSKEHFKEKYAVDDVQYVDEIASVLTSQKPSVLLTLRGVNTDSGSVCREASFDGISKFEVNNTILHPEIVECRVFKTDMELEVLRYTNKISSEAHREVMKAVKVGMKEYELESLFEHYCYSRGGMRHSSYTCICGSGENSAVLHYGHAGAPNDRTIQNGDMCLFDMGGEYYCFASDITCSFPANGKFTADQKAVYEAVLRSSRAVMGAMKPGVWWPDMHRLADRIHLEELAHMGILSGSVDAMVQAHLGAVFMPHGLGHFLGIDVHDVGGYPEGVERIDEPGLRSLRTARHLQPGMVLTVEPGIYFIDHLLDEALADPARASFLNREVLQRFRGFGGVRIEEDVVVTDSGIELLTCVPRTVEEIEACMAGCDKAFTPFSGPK
The data set is described as follows: Inhibition of recombinant PEPD, alanine release assay. It is filed as biochemical.

For data set [11] the following is noted: after 24 h; cited from earlier work.
Data set [12] has as its system BMDMs from C57BL/6J mice and RAW264.7 cells. The data set can be described thus: LDH release and GSDMD cleavage in mouse BMDMs and RAW264.7 cells. The data set is classed as cell-based. The settings on record: VbP 10 μM, CQ31/CQ80 20 μM, 24 h. An outline of the steps:
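BMDMs: bone marrow is collected from femurs and tibias of 7–12-week-old C57BL/6J mice, strained (70 μm) and RBC-lysed. Cells are cultured 6 days at 37 °C in DMEM with 10% FBS and 15–20% L-cell medium, then replated. RAW264.7 cells are grown in DMEM with 10% FBS and seeded at 5 × 10^5 per well in 12-well plates. Both receive compound for 24 h. LDH is read relative to a Triton X-100 lysis control, and immunoblots use an anti-mouse GSDMD rabbit monoclonal. RAW264.7 data are means ± SEM, n = 3.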

Data set [13] relates to N/TERT-1 immortalized keratinocytes. The data set can be described thus: CTG cell viability in N/TERT-1 keratinocytes. The data set is classed as cell-based, human. The settings on record: VbP 10 μM, CQ compounds 20 μM, 24 h. Summed up:
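N/TERT-1 keratinocytes are grown in keratinocyte serum-free medium with 1× penicillin/streptomycin, bovine pituitary extract (25 μg/mL) and EGF (0.2 ng/mL) at 37 °C in 5% CO2. Plating density is 2000 cells/well in 384-well plates, with compound added by pin tool. After 24 h, CellTiter-Glo reagent is added, plates are shaken 2 min, held 10 min at 25 °C, and luminescence is read. Values are means ± SEM of three biological replicates.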

The subject of data set [14] is OCI-AML2 cells. The data set can be described thus: PI uptake in OCI-AML2 cells. It is filed as cell-based, human. To be noted: 6.25 μM, compared to CQ31. Summed up:
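OCI-AML2 cells (2 × 10^4 per well, 384-well, RPMI) are treated with 6.25 μM compound, with PI added at 10 μM final. PI fluorescence (Ex/Em 535/617 nm) is recorded at 37 °C every 5 min over 6 h. Signals are baseline-corrected to DMSO vehicle and normalized to the maximum response. Values are means ± SEM of three biological replicates.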

Molecules are shown by their SMILES.

Sequence of CARD8-DPP9 ternary complex in HEK 293T^CASP1+GSDMD cells (Q86TI2 whole entry, one chain of several): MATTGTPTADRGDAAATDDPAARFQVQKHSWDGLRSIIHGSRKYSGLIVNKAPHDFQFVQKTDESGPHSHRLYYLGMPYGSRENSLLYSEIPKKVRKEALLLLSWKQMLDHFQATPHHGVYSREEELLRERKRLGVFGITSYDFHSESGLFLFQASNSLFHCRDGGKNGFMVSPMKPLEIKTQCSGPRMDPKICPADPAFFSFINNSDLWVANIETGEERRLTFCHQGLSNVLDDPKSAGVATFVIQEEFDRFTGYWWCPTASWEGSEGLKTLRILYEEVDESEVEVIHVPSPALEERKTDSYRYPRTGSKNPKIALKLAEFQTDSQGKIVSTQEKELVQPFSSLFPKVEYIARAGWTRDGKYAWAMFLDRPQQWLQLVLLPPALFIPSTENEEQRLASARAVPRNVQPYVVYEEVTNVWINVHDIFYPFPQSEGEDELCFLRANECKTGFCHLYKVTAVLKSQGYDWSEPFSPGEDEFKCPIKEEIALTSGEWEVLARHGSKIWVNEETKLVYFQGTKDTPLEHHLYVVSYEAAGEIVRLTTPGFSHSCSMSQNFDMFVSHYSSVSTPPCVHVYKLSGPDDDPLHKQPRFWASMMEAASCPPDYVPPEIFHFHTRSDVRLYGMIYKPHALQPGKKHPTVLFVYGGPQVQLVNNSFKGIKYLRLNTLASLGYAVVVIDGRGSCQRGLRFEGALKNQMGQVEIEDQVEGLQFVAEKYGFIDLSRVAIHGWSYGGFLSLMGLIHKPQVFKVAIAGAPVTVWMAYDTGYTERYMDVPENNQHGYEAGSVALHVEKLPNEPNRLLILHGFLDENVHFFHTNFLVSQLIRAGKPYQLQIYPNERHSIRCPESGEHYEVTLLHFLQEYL
Sequence of recombinant XPNPEP1 (Q9NQW7 whole entry): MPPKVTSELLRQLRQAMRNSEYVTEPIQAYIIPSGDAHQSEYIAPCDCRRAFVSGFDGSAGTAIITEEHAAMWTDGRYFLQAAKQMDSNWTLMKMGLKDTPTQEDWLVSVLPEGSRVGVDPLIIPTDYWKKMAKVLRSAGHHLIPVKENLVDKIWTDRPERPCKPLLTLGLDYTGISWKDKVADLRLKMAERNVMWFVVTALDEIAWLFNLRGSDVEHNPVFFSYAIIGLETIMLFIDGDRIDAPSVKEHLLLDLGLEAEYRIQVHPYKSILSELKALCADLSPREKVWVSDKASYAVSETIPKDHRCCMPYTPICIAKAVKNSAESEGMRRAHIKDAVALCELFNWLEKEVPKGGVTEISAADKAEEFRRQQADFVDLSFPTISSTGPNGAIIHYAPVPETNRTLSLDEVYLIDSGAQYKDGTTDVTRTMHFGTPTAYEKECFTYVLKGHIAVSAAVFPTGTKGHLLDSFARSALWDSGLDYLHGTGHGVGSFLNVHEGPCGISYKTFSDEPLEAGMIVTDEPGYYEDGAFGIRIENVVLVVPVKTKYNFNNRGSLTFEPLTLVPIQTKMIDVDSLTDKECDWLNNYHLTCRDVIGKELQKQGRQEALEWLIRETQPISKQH

Regarding `COC(=O)[C@@H]1CCCN1C(=O)[C@@H](O)[C@H](N)CC(C)C` [CQ31], in [1], the “Pyroptosis after dTAG-13 treatment (ternary complex destabilization)” value is on record as “induce more pyroptosis after dTAG-13 treatment”. In data set [2], the “PI uptake in MV4;11 cells” value is “induced PI uptake in WT but not CASP1^−/− or CARD8^−/−”. In data set [3], the “Sensitivity of PEPD and XPNPEP1 single knockout THP-1 cells” value is on record as “sensitive”; the “Sensitivity of PEPD/XPNPEP1 double knockout THP-1 cells” value is “completely resistant”; the “Pyroptosis in DPP8/9^−/− THP-1 cells” value is on record as “neither CQ80 nor CQ31 induced any additional pyroptosis”. Further, in data set [4], the “Additional cell death in CARD8 E274R assay (NT degradation)” value (shortened to “Additional cell death”) is on record as “do not trigger as much degradation as MeBs”. Also, the “Time to conversion to CQ04” value in data set [5] was no more than 30 min. Moreover, in data set [6], the “XPNPEP1 inhibition (in words)” value is “inhibited PEPD and XPNPEP1 similarly”. The “GSDMD cleavage in human resting T cells” value in data set [7] is “induced GSDMD cleavage”. Further, the “Cell death in OCI-AML2 cells” value in data set [8] is “induced cell death in WT but not CARD8^−/−”. In addition, the “LDH release and GSDMD cleavage” value in data set [9] was “induced lactate dehydrogenase (LDH) release and GSDMD cleavage”. Besides, the “PEPD inhibition (in words)” value in data set [10] is “inhibited PEPD and XPNPEP1 similarly”. In [11], the “De-esterification to CQ04 in cell culture” value is recorded as “completely de-esterified”.
Regarding `COC(=O)[C@H](CC(C)C)NC(=O)[C@@H]1CCCN1C(=O)[C@@H](O)[C@H](N)CC(C)C` [CQ80, Methyl ((2S,3R)-3-Amino-2-hydroxy-5-methylhexanoyl)-l-prolyl-l-leucinate], the “Pyroptosis after dTAG-13 treatment (ternary complex destabilization)” value in [1] is given as “induce more pyroptosis after dTAG-13 treatment”. Moreover, in data set [12], the “Pyroptosis in mouse BMDMs and RAW264.7 cells (rodent NLRP1 activation)” value is on record as “does not activate”. In addition, in data set [2], the “PI uptake in MV4;11 cells” value is given as “induced PI uptake in WT but not CASP1^−/− or CARD8^−/−”. Besides, the “Cell death in N/TERT-1 keratinocytes (human NLRP1 activation)” value in data set [13] is given as “does not activate”. Also, in data set [3], the “Sensitivity of PEPD and XPNPEP1 single knockout THP-1 cells” value was “sensitive”; the “Sensitivity of PEPD/XPNPEP1 double knockout THP-1 cells” value is reported as “completely resistant”; the “Pyroptosis in DPP8/9^−/− THP-1 cells” value was “neither CQ80 nor CQ31 induced any additional pyroptosis”. Further, the “Rate of lytic cell death by PI uptake in OCI-AML2 cells” value in data set [14] is recorded as “caused more rapid lytic cell death”. Also, the “Additional cell death” value in [4] is reported as “do not trigger as much degradation as MeBs”. Besides, the Fraction remaining intact in data set [5] (after 24 h at 37 °C) is ~ 50%. The “GSDMD cleavage in human resting T cells” value in [7] is listed as “induced GSDMD cleavage”. For the same compound, the “Cell death in OCI-AML2 cells” value in data set [8] is listed as “induced cell death in WT but not CARD8^−/−”. For the same compound, the “LDH release and GSDMD cleavage” value in data set [9] is “induced lactate dehydrogenase (LDH) release and GSDMD cleavage”.
With `CC(C)[C@H](N)C(=O)N1CCC[C@H]1B(O)O` [VbP, ValboroPro, reference compound], the “Pyroptosis in mouse BMDMs and RAW264.7 cells (rodent NLRP1 activation)” value in data set [12] is given as “induced pyroptosis”. In addition, in data set [13], the “Cell death in N/TERT-1 keratinocytes (human NLRP1 activation)” value is “induced cell death”. Besides, the “Additional cell death” value in [4] is “did not cause substantially more death”.
